In ChEMBL document CHEMBL1124386, “Selective thyromimetics. Cardiac-sparing thyroid hormone analogues containing 3'-arylmethyl substituents” (J Med Chem, 1989):
Converted amounts (≈) assume the structure as drawn. The source made the active and inactive calls. The calls are words filed in the database; no cut-off is given here.

Columns and labels:
Rattus norvegicus [1] = test: Potency for induction of GPDH (mitochondrial cytochrome C 3-phosphoglycerate oxidoreductase) was measured 48 hr after single im injection relative to T3 in liver; LM=low maximal response after 2 daily doses of 50 mg/kg; assay type: functional, organism-based; parameters: dose 50 mg/kg; conditions: filed as partial agonist
[2] = Binding affinity to the thyroid hormone receptor was determined in vitro in isolated nuclei of rat liver relative to 3,5,3' triiodothyronine; assay type: tissue-based
Rattus norvegicus [3] = test: In vivo binding affinity for 3,5,3'' triiodothyronine receptor of heart nuclei 1 hr after intravenous administration; assay type: organism-based
Rattus norvegicus [4] = species on record: Rattus norvegicus; test: Selectivity ratio of ID50 in liver and heart
How it was run: (§1)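 Liver/heart selectivity in rats, calculated as (relative ID50)liver divided by (relative ID50)heart, from in vivo nuclear binding 1 h after intravenous dosing.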

[5] = system: Thyroid hormone receptor (Rattus norvegicus); test: Binding affinity to thyroid hormone receptor, relative to 3,5,3' triiodothyronine receptor, in isolated nuclei of heart
Rattus norvegicus [6] = test: In vivo binding affinity for 3,5,3' triiodothyronine receptor of liver nuclei 1 hour after intravenous administration; assay type: organism-based
Rattus norvegicus [7] = test: Potency for induction of GPDH (mitochondrial cytochrome C3-phosphoglycerate oxidoreductase) was measured 48 hr after single im injection relative to T3 in heart; I=inactive after 2 daily doses of 50 mg/kg; assay type: functional, organism-based; parameters: dose 50 mg/kg
Rattus norvegicus [8] = test: Potency for induction of GPDH (mitochondrial cytochrome C3-phosphoglycerate oxidoreductase) was measured 48 hours after single intramuscular injection relative to T3 in liver; assay type: functional
[9] = Selectivity, ratio between relative ID50 in liver and heart; how it was run: as §1
[10] = biological target: T1, Thyroid hormone receptor beta (Rattus norvegicus) (UniProt P18113); test: Binding affinity to the receptor was determined in nuclei of heart in vivo 1 hour after intravenous administration relative to 3,5,3' triiodothyronine receptor
T1 sequence (whole entry): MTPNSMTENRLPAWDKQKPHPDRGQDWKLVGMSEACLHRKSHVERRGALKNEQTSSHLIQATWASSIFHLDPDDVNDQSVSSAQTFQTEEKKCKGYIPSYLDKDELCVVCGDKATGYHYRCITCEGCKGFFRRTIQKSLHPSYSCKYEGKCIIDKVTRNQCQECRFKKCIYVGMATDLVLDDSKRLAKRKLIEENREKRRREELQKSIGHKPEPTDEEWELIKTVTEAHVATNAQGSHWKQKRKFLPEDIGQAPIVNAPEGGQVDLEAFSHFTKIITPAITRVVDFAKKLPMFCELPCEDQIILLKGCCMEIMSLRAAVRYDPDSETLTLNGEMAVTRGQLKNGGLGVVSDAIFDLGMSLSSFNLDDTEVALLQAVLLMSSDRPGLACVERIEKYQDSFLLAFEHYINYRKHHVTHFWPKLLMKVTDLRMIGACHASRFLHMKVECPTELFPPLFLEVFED

[11] = biological target: T1, Thyroid hormone receptor beta (Rattus norvegicus); test: Binding affinity to the receptor was determined in nuclei of liver In vivo 1 hour after intravenous administration relative to T3; assay type: organism-based
Rattus norvegicus [12] = test: Potency for induction of GPDH (mitochondrial cytochrome C3-phosphoglycerate oxidoreductase) was measured 48 hours after single intramuscular injection relative to T3 in heart; assay type: functional
Rattus norvegicus [13] = test: Potency for induction of GPDH (mitochondrial cytochrome C3-phosphoglycerate oxidoreductase) was measured 48 hr after single im injection relative to T3 in liver; I=inactive after 2 daily doses of 50 mg/kg; assay type: functional, organism-based; parameters: dose 50 mg/kg
Rattus norvegicus [14] = test: Potency for induction of GPDH (mitochondrial cytochrome C 3-phosphoglycerate oxidoreductase) was measured 48 hr after single im injection relative to T3 in heart; LM=low maximal response after 2 daily doses of 50 mg/kg; assay type: functional, organism-based; parameters: dose 50 mg/kg; conditions: filed as partial agonist
[15] = biological target: T1, Thyroid hormone receptor beta (Rattus norvegicus); test: Binding affinity to the receptor was determined in vitro in isolated nuclei of rat liver relative to T3; assay type: tissue-based
[16] = biological target: T1, Thyroid hormone receptor beta (Rattus norvegicus); test: In vitro binding affinity to the receptor was determined in isolated nuclei of heart relative to T3
[17] = biological target: T1, Thyroid hormone receptor beta (Rattus norvegicus); test: Binding affinity to the receptor was determined in vivo in rat liver nuclei 1 h after intravenous administration relative to 3,5,3' triiodothyronine receptor
[18] = Aqueous solubility at 37 degree Celsius at pH 7.38; assay type: physicochemical
How it was run: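 Solubility in aqueous medium at 37 °C, pH 7.38; given in units of ×10^5 mol/L.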

Rattus norvegicus [19] = test: Percent increase in oxygen consumption after seven daily doses of test compound given intramuscularly, with concentration of compound at 3.3 mg/kg; assay type: functional; conditions: route intramuscular
How it was run: (§2)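 Euthyroid rats given seven daily doses, intramuscular or oral, by line; whole-body oxygen consumption measured as percent increase in metabolic rate.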

Rattus norvegicus [20] = test: Percent increase in oxygen consumption after seven daily doses of test compound given perorally, with concentration of compound at 5 mg/kg; assay type: functional; conditions: route oral; how it was run: as §2
[21] = Partition coefficient at 25 degree Celsius in octanol/aqueous buffer at pH 6.02; assay type: physicochemical
Rattus norvegicus [22] = test: Potency for induction of GPDH (mitochondrial cytochrome C3-phosphoglycerate oxidoreductase) was measured 48 hours after single intramuscular injection relative to T3 in liver; LM is low maximal response after 2 daily doses of 50 mg/kg; assay type: functional
Rattus norvegicus [23] = test: Percent increase in oxygen consumption after seven daily doses of test compound given perorally, with concentration of compound at 0.1 mg/kg; assay type: functional; conditions: dose 10 mg/kg; route oral; in the assay text read “10 mg/kg” for “0.1 mg/kg”; how it was run: as §2

## Cc1cc(Cc2cc(Oc3c(I)cc(C[C@H](N)C(=O)O)cc3I)ccc2O)ccc1O
Rattus norvegicus [1]
  Relative ED50: Partial agonist
[2]
  Relative IC50: 7.4
Rattus norvegicus [3]
  Relative ID50: 0.1
Rattus norvegicus [4]
  Ratio: 3.5
[5]
  Relative IC50: 9.7
Rattus norvegicus [6]
  Relative ID50: 0.35
Rattus norvegicus [7]
  Relative ED50: inactive

## N[C@@H](Cc1cc(I)c(Oc2ccc(O)c(Cc3ccc(O)c(Cl)c3)c2)c(I)c1)C(=O)O
Rattus norvegicus [1]
  Relative ED50: Partial agonist
[2]
  Relative IC50: 5.9
Rattus norvegicus [3]
  Relative ID50: 0.07
Rattus norvegicus [4]
  Ratio: 1
[5]
  Relative IC50: 15
Rattus norvegicus [6]
  Relative ID50: 0.07
Rattus norvegicus [7]
  Relative ED50: inactive

## N[C@@H](Cc1cc(I)c(Oc2ccc(O)c(Cc3ccccc3)c2)c(I)c1)C(=O)O
[2]
  Relative IC50: 15
Rattus norvegicus [8]
  Relative ED50: 2.2
[9]
  Ratio: 17
[10]
  Relative ID50: 0.3
[11]
  Relative ID50: 5.1
Rattus norvegicus [12]
  Relative ED50: 0.5

## Nc1ccc(Cc2cc(Oc3c(I)cc(C[C@H](N)C(=O)O)cc3I)ccc2O)cc1
[2]
  Relative IC50: 0.63
Rattus norvegicus [3]
  Relative ID50: 0.023
Rattus norvegicus [4]
  Ratio: 9.13
[5]
  Relative IC50: 1.1
Rattus norvegicus [6]
  Relative ID50: 0.21
Rattus norvegicus [7]
  Relative ED50: inactive
Rattus norvegicus [13]
  Relative ED50: inactive

## N[C@@H](Cc1cc(I)c(Oc2ccc(O)c(Cc3ccccn3)c2)c(I)c1)C(=O)O
[2]
  Relative IC50: 0.96
Rattus norvegicus [3]
  Relative ID50: 0.54
Rattus norvegicus [14]
  Relative ED50: Partial agonist
Rattus norvegicus [4]
  Ratio: 4.44
[5]
  Relative IC50: 3.5
Rattus norvegicus [6]
  Relative ID50: 2.4

## N[C@@H](Cc1cc(I)c(Oc2ccc(O)c(Cc3cnc(O)nc3)c2)c(I)c1)C(=O)O
[9]
  Ratio: 45.2
[15]
  Relative IC50: 0.15
[16]
  Relative IC50: 0.58
[17]
  Relative ID50: 0.28
Rattus norvegicus [7]
  Relative ED50: inactive
Rattus norvegicus [13]
  Relative ED50: inactive

## N[C@@H](Cc1cc(I)c(Oc2ccc(O)c(Cc3ccc([N+](=O)[O-])cc3)c2)c(I)c1)C(=O)O
Rattus norvegicus [1]
  Relative ED50: Partial agonist
[2]
  Relative IC50: 20
Rattus norvegicus [3]
  Relative ID50: 0.71
Rattus norvegicus [4]
  Ratio: 13.8
Rattus norvegicus [12]
  Relative ED50: 0.9
[5]
  Relative IC50: 64
Rattus norvegicus [6]
  Relative ID50: 9.8

## CC(C)c1cc(Cc2cc(Oc3c(I)cc(C[C@H](N)C(=O)O)cc3I)ccc2O)ccc1O
Rattus norvegicus [1]
  Relative ED50: Partial agonist
[2]
  Relative IC50: 0.67
Rattus norvegicus [3]
  Relative ID50: 0.11
Rattus norvegicus [14]
  Relative ED50: Partial agonist
Rattus norvegicus [4]
  Ratio: 1
[5]
  Relative IC50: 4.4
Rattus norvegicus [6]
  Relative ID50: 0.11

## Cc1cc(O)c(Cc2ccc(O)nc2)cc1Oc1c(I)cc(C[C@H](N)C(=O)O)cc1I
[2]
  Relative IC50: 0.028

## N[C@@H](Cc1cc(Cl)c(Oc2ccc(O)c(Cc3ccc(O)nc3)c2)c(Cl)c1)C(=O)O
[2]
  Relative IC50: 0.49
Rattus norvegicus [8]
  Relative ED50: 1.2
[18]
  solubility: 100 µM (≈ 44.9 µg/mL)
Rattus norvegicus [19]
  Increase: 26%
Rattus norvegicus [3]
  Relative ID50: 0.5
Rattus norvegicus [20]
  Increase: 31%
Rattus norvegicus [14]
  Relative ED50: Partial agonist
[5]
  Relative IC50: 0.53
Rattus norvegicus [6]
  Relative ID50: 13
[21]
  logD: 0.6

## Cn1cc(Cc2cc(Oc3c(I)cc(C[C@H](N)C(=O)O)cc3I)ccc2O)ccc1=O
Rattus norvegicus [1]
  Relative ED50: Partial agonist
[2]
  Relative IC50: 0.76
[9]
  Ratio: 74.1
Rattus norvegicus [7]
  Relative ED50: inactive

## N[C@@H](Cc1cc(I)c(Oc2ccc(O)c(Cn3ccc(=O)cc3)c2)c(I)c1)C(=O)O
[2]
  Relative IC50: 0.25
Rattus norvegicus [8]
  Relative ED50: 1.4
Rattus norvegicus [3]
  Relative ID50: 0.013
Rattus norvegicus [4]
  Ratio: 208
[5]
  Relative IC50: 0.4
Rattus norvegicus [6]
  Relative ID50: 2.7
Rattus norvegicus [7]
  Relative ED50: inactive

## N[C@@H](Cc1cc(I)c(Oc2ccc(O)c(Cc3ccc(O)cc3)c2)c(I)c1)C(=O)O
[2]
  Relative IC50: 17
Rattus norvegicus [22]
  Relative ED50: 2.2
[9]
  Ratio: 27.1
[11]
  Relative ID50: 19
Rattus norvegicus [12]
  Relative ED50: <0.1

## N[C@@H](Cc1cc(I)c(Oc2ccc(O)c(Cc3ccc(O)nn3)c2)c(I)c1)C(=O)O
Rattus norvegicus [23]
  Increase: 20%
[2]
  Relative IC50: 2
Rattus norvegicus [8]
  Relative ED50: 2.4
Rattus norvegicus [19]
  Increase: 19%
Rattus norvegicus [3]
  Relative ID50: 0.4
Rattus norvegicus [4]
  Ratio: 95
Rattus norvegicus [12]
  Relative ED50: <0.1
[5]
  Relative IC50: 4
Rattus norvegicus [6]
  Relative ID50: 38

## N[C@@H](Cc1cc(I)c(Oc2ccc(O)c(Cc3ccc(O)cn3)c2)c(I)c1)C(=O)O
[2]
  Relative IC50: 20
Rattus norvegicus [8]
  Relative ED50: 1.7
Rattus norvegicus [3]
  Relative ID50: 2.5
Rattus norvegicus [14]
  Relative ED50: Partial agonist
Rattus norvegicus [4]
  Ratio: 12.4
[5]
  Relative IC50: 15
Rattus norvegicus [6]
  Relative ID50: 31

## N#Cc1ccc(Cc2cc(Oc3c(I)cc(C[C@H](N)C(=O)O)cc3I)ccc2O)cc1
Rattus norvegicus [1]
  Relative ED50: Partial agonist
[2]
  Relative IC50: 13
[9]
  Ratio: 27.7
[10]
  Relative ID50: 0.22
[11]
  Relative ID50: 6.1
Rattus norvegicus [7]
  Relative ED50: inactive

## N[C@@H](Cc1cc(I)c(Oc2ccc(O)c(Cc3ccncc3)c2)c(I)c1)C(=O)O
Rattus norvegicus [1]
  Relative ED50: Partial agonist
[2]
  Relative IC50: 8.5
Rattus norvegicus [3]
  Relative ID50: 1.6
Rattus norvegicus [14]
  Relative ED50: Partial agonist
Rattus norvegicus [4]
  Ratio: 4.38
[5]
  Relative IC50: 15
Rattus norvegicus [6]
  Relative ID50: 7

## N[C@@H](Cc1cc(I)c(Oc2ccc(O)c(Cc3ccc(O)c(F)c3)c2)c(I)c1)C(=O)O
Rattus norvegicus [1]
  Relative ED50: Partial agonist
[2]
  Relative IC50: 31
Rattus norvegicus [3]
  Relative ID50: 0.37
Rattus norvegicus [4]
  Ratio: 1.62
[5]
  Relative IC50: 31
Rattus norvegicus [6]
  Relative ID50: 0.6
Rattus norvegicus [7]
  Relative ED50: inactive

## N[C@@H](Cc1cc(I)c(Oc2ccc(O)c(Cc3ccnc(O)c3)c2)c(I)c1)C(=O)O
Rattus norvegicus [1]
  Relative ED50: Partial agonist
[9]
  Ratio: 20
[15]
  Relative IC50: 0.042
[17]
  Relative ID50: 0.07
Rattus norvegicus [7]
  Relative ED50: inactive
